From PubChem
The full list was thinned out, with hits kept by preference.
PvdQ inh: blocks Pseudomonas aeruginosa PvdQ acylase activity; purified PvdQ acylase, fluorescence plate reader; inhibition, % at 10 µM; actives 0.063% (n = 340,000); in the data active = inhibition above about 30%, passing the limit was not always enough;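 also: 0% = vehicle neutral wells and 100% = reference inhibitor wells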
XBP1 UPR activ: adaptive UPR (XBP1) activation; activation, % at 20 µM; CHO-XBP1 luciferase reporter, IRE1-XBP1 UPR activation, luminescence; percent of tunicamycin response, DMSO as zero; actives 0.33% (n = 330,000);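 active = versus positive control, 20 µM dose yields 30% or more activation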;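 also: 100% = tunicamycin at 10 µg/mL and 0% = DMSO only wells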
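Test system: CHO-XBP1 luciferase reporter cells | Buffer or medium: Serum-containing F12 medium, 10% FBS | Schedule: 6 h compound exposure at 37 °C, 5% CO2 | Detection: Steady-Glo luciferase glow luminescence, 10 min after reagent addition | Read-out basis: Activation, % of tunicamycin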
CHOP UPR activ: apoptotic UPR (CHOP) activation; CHO-CHOP luciferase reporter, luminescence; percent of tunicamycin response over DMSO baseline; activation, % at 10 µM; actives 0.34% (n = 330,000); AID 449763;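 active = at 10 µM dose, activation of 40% or more, normalized to positive control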;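 also: 100% = tunicamycin at 10 µg/mL and 0% = DMSO alone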
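System: CHO-CHOP luciferase reporter cell line | Buffer or medium: F12 medium containing 10% fetal bovine serum | Doses: One dose, 10 µM in 0.5% DMSO | Times: 6 h compound exposure at 37 °C after overnight seeding | Signal: Luciferase luminescence | Read-out: % activation vs tunicamycin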
CHOP inh: blocks CHOP induction under ER stress | CHO-K1 CHOP-promoter luciferase, tunicamycin-induced, 15-18 h | inhibition, % at 10 µM | actives 3.8% (n = 220,000);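 active = compounds that reduced the stress-induced luciferase reporter signal by more than about 70% of percent inhibition, limit read from the data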;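 also: 0% = tunicamycin plus vehicle and 100% = wells without tunicamycin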
CHOP UPR conf: confirmation of apoptotic unfolded protein response (CHOP) activators; shares compounds with CHOP UPR activ; CHO-CHOP cells, CHOP-luciferase reporter luminescence; percent of tunicamycin response, DMSO as zero; activation, % at 10 µM; actives 64% (n = 1,000); AID 463112; in the data active = activation above about 33%;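 also: 0% = DMSO wells and 100% = tunicamycin 10 µg/mL wells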
Active calls of the source: *; · = not tested or not shown.

SMILES	PvdQ inh	XBP1 UPR activ	CHOP UPR activ	CHOP inh	CHOP UPR conf
CN1CCN(C(=O)/C(=C\c2ccccc2)c2ccccc2)CC1	2	0	-2	-2	·
O=C(c1ccc(N2CCN(C(=O)c3ccc(F)cc3F)CC2)cc1)c1cccc(F)c1	5	-5	0	·	·
CC(=O)NC(c1ccc(Cl)cc1)c1ccc2cccnc2c1O (centres undefined)	9	·	·	·	·
CCOc1cc(S(=O)(=O)N2CCN(C(=O)c3ccco3)CC2)ccc1F	10	-4	0	·	·
COC(=O)c1ccccc1NC(=O)c1cccc(NC(=O)CSCc2ccccc2)c1C	0	0	3	42	·
CCOc1ccc(Nc2nc(N3CCOCC3)nc(N3CCOCC3)n2)cc1	12	-2	-1	·	·
COc1ccc(C2=Nn3c(nnc3-c3ccccc3Cl)SC2)cc1OCC1CC1	-7	12	0	·	·
O=C(O)C1CCN(C(=O)Cc2ccccc2)CC1	3	0	1	10	·
COC(=O)C1=C(C)N(c2ccc(C)c(C)c2)/C(=C/c2cccs2)C1=O	0	15	90*	10	50*
CC(C)CN(C(=O)CN(C)CC(=O)Nc1ccc(Cl)c(C(F)(F)F)c1)c1c(N)n(CC(C)C)c(=O)[nH]c1=O	-14	-1	-1	·	·
CCOc1ccc(-c2nc(CSCC(=O)NC3CC3)c(C)o2)cc1	0	-14	-11	·	·
c1ccc(CSC2=NNC(c3ccccn3)S2)cc1 (centres undefined)	-15	10	240*	17	313*
O=C(Nc1nc2ccccc2s1)c1ccc([N+](=O)[O-])o1	-15	3	73*	·	8
COC(=O)[C@@H]1[C@@H](C#N)C2(c3ccccc3-c3ccccc32)N(c2ccc(Cl)cc2)N1C#N	-14	4	92*	82*	55*
Oc1ccc(/C=N/N=C/c2ccc(O)c(O)c2)cc1O	-13	28	67*	·	9
Cc1cccc(-c2noc(CCC(=O)Nc3ccccc3)n2)c1	-2	-2	-1	17	·
Cc1ccc2c(c1)c(N=Nc1ccc([N+](=O)[O-])cc1)c(O)n2C	-20	99*	73*	·	3
Cc1ccc(C(=O)/C=C/c2ccc(-c3ccc(C)cc3)o2)cc1	-16	18	94*	62	-1
Cc1nc2ncnn2c(C)c1C/C=C/c1ccccc1	-2	0	1	22	·
Cc1ccc(Sc2c([N+](=O)[O-])c(=O)n(C)c3ccccc23)cc1	9	1	101*	·	99*
CC(C)c1ccc(N2C(=O)CC(Sc3nc4ccccc4o3)C2=O)cc1 (centres undefined)	-5	-6	199*	35	95*
C=CCn1c(SCC(=O)c2ccc(O)c(O)c2)nnc1-c1cccc(Cl)c1	-1	11	64*	·	3
COc1ccc(CNC(=O)CN(c2ccc(C)cc2)S(=O)(=O)c2c(C)nn(C)c2C)cc1	-5	-3	-3	·	·
COc1ccc(N=Nc2ccc(O)c3ncccc23)cc1	5	11	153*	61	148*
CC1=C/C(=N\OC(=O)/C=C/c2ccccc2)C(C)=CC1=O	1	-5	107*	3	41*
SMILES	PvdQ inh	XBP1 UPR activ	CHOP UPR activ	CHOP inh	CHOP UPR conf
O=[N+]([O-])c1ccccc1CNc1ccc(F)c(Cl)c1	15	0	3	-20	·
N#C/C(=C/c1ccc(N2CCCCCC2)o1)c1ccc(F)cc1	-4	0	98*	·	22
CCOc1cc2c(C#N)c(N3CCCC3)nc(N)c2c(N)n1	-12	3	1	·	·
CCCn1c(CN2CCN(C(=O)OCC)CC2)nc2cc(NC(=O)C(C)C)ccc21	7	-4	50*	·	0
Cc1ccc(NC(=O)c2ccc([N+](=O)[O-])o2)cc1S(=O)(=O)N1CCOCC1	-13	0	82*	-130	40*
CC(C)CC(=O)CC1(O)C(=O)Nc2ccccc21 (centres undefined)	-3	-2	-2	6	·
Cc1cc(C(=O)CN2C(=O)CN(C)C2=O)c(C)n1-c1cccc(S(=O)(=O)N2CCOCC2)c1	13	1	-1	15	·
COc1ccccc1CNC(=O)c1nn(C)c2c1CS(=O)(=O)c1ccccc1-2	-13	0	0	·	·
CCc1ccc(NC(=O)COC(=O)c2ccc(Cl)c(S(=O)(=O)N3CCCCCC3)c2)cc1	1	-1	0	34	·
COc1ccc(-n2ncc(Cl)c(Cl)c2=O)cc1	·	-7	50*	70	23
COc1cc(CN2CCCC(C(=O)c3ccccc3SC)C2)cc(OC)c1 (centres undefined)	-5	1	-2	50	·
Cc1ccc2nc(-c3ccc(O)c(O)c3)cn2c1	7	1	155*	·	61*
C(=N\Nc1nc2ccccc2[nH]1)/c1ccc2ncccc2c1	9	2	6	1	·
c1ccc(-c2nc(NCc3ccco3)c3ccccc3n2)nc1	-7	6	67*	66	8
COC(=O)c1cc2ccsc2n1CC(=O)N(C)C1CCCCC1	-11	-2	1	28	·
O=C1c2cc(F)ccc2-n2c1nc1ccccc1c2=O	-13	12	77*	·	30
CCCS(=O)(=O)c1c(S(=O)(=O)CCC)c2c(N)cccn2c1C(=O)c1ccc(OC)cc1	7	-4	55*	-12	0
CCNc1ccccc1CP(=O)(c1ccccc1)c1ccccc1O (centres undefined)	·	-1	186*	·	37*
O=C1C(c2ccccc2)=[N+]([O-])c2ccccc21	3	16	67*	·	29
COc1ccc(CCNC(=O)c2cc(-c3ccncc3)nc3c(Cl)cccc23)cc1OC	-16	0	-2	13	·
COc1ccc2c(c1)c(/C=N/Nc1nc3ccccc3[nH]1)c(C)n2C	-14	6	287*	-54	3
Nc1nc(-c2ccc3ccccc3c2)cs1	-8	5	2	-1	·
O=C(CCCN1C(=O)S/C(=C\C=C\c2ccccc2)C1=O)Nc1ccc(O)cc1	-8	11	64*	·	2
Cc1cccc(N(C(=O)Cn2nnc3ccccc32)C(C(=O)NC(C)(C)C)c2ccsc2)c1C (centres undefined)	3	2	-2	34	·
Cc1ccc(NC(=O)C(=O)Nc2ccc(C)cn2)nc1	-3	1	4	-28	·
SMILES	PvdQ inh	XBP1 UPR activ	CHOP UPR activ	CHOP inh	CHOP UPR conf
CC(=O)c1cc2c(cc1NC(=O)CCCC(=O)O)OCO2	-7	2	-1	-2	·
O=C(Nc1ccc(-c2nc3ncccc3o2)cc1)c1ccc([N+](=O)[O-])o1	-6	18	313*	·	135*
O=[N+]([O-])c1nn(-c2ccc3c(c2)OCCO3)n(O)c1=NCc1ccc(F)cc1	-1	4	9	11	·
C/C(=N\NC(=O)c1ccc(Cl)cc1)c1ccccn1	-17	2	407*	·	403*
O=C1c2cccc3cccc(c23)C(=O)N1c1ccc(O)cc1	-1	0	2	·	·
CN(C)C(=S)N=Nc1[nH]c2ccccc2c1O	·	7	466*	-127	341*
